Key:
[1] = Inhibition of Beta-lactamase AmpC by quantitative high throughput screening
[2] = target: T1, Cruzipain (Trypanosoma cruzi, UniProt P25779); assay: Inhibition of Trypanosoma cruzi cruzain by Flexstation microplate spectrofluorimetry
Outline: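 Secondary 96-well assay: 0.4 nM cruzain in 0.1 M sodium acetate pH 5.5, 5 mM DTT, with or without 0.01% Triton X-100. Compound from 200x DMSO stock preincubated with enzyme 15 min. Reaction started with Z-Phe-Arg-AMC at 2.5 μM final (Km 2 μM) and followed for 5 min. Percent inhibition taken from initial rates versus a DMSO control. Each assay run at least twice.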

[3] = target: T1, Cruzipain; assay: Inhibition of Trypanosoma cruzi cruzain by quantitative high throughput screening
Outline: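 1536-well qHTS in 100 mM acetate pH 5.5 with 5 mM DTT, 4 μL final volume. Two conditions: 0.01% Triton X-100 with 1.5 nM cruzain, or 0.00005% Triton with 3 nM cruzain. Seven compound concentrations from 57.5 μM to 3.7 nM, preincubated 15 min at room temperature. Then 2 μM Z-Phe-Arg-AMC added. Fluorescence (ex 340/em 450) read kinetically over 60 s. Initial-rate data fitted to a four-parameter Hill equation.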

T1 sequence (P25779 whole entry): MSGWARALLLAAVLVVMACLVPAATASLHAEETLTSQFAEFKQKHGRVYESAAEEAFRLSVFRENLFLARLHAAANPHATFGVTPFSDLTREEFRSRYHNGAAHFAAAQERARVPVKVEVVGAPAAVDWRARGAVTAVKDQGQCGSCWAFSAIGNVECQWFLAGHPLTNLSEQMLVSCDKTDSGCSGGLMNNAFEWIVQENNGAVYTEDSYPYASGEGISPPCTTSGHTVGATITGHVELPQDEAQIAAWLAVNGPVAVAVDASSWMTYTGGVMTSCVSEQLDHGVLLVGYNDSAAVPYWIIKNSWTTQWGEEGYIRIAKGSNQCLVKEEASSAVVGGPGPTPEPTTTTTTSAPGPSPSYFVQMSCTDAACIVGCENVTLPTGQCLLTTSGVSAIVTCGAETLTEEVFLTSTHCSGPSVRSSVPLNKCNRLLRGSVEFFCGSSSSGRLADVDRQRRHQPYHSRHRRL

SMILES: O=[N+]([O-])c1ccccc1S(=O)(=O)NC[C@H]1CC[C@H](CNCC2CCc3ccccc3C2)CC1 (some centres not stated)
- IC50 [1]: 13 µM
- IC50 [2]: > 120 µM
- IC50 [3]: > 60 µM

SMILES: CCCCC/C=C\C/C=C\C/C=C\C/C=C\CCCC(=O)Nc1ccc(O)cc1
- IC50 [1]: 10 µM
- IC50 [2]: 30 µM
- IC50 [3]: > 60 µM

SMILES: Cc1cc(NC(=O)c2cc(CC(C)C)on2)no1
- IC50 [1]: 4 µM
- IC50 [2]: 120 µM
- IC50 [3]: > 60 µM

SMILES: COc1ccc(S(=O)(=O)Nc2nc3ccccc3nc2NCc2ccc3c(c2)OCO3)cc1
- IC50 [2]: 12 µM

SMILES: O=C(Nc1nc(-c2ccc(S(=O)(=O)N3CCCCCC3)cc2)cs1)c1cccs1
- IC50 [1]: 8 µM
- IC50 [2]: 12 µM
- IC50 [3]: > 60 µM

SMILES: Oc1cc(-c2ccc(Cl)c(Cl)c2)[nH]n1
- IC50 [1]: 13 µM
- IC50 [2]: 12 µM
- IC50 [3]: > 60 µM

SMILES: O=C(CS[n+]1cc(-c2ccc(F)cc2)cs1)NC(=O)NCc1ccco1
- IC50 [1]: 3 µM
- IC50 [2]: 60 µM
- IC50 [3]: > 60 µM

SMILES: O=C(CSc1nnc(-c2ccccc2)o1)N1CCN(c2ccccc2)CC1
- IC50 [1]: 13 µM
- IC50 [2]: 30 µM
- IC50 [3]: > 60 µM

SMILES: CCn1ccnc1C(O)c1cccc(OC)c1OC (configuration not stated)
- IC50 [1]: 4 µM
- IC50 [2]: > 120 µM
- IC50 [3]: > 60 µM

SMILES: O=C(Nc1ccc(/N=N/c2ccccc2)cc1)c1cccc(Cl)c1
- IC50 [2]: 12 µM

SMILES: Cc1ccc(Cl)cc1NC(=O)CCC(=O)Nc1cc(Cl)ccc1C
- IC50 [2]: 12 µM

SMILES: C=C(C)CSc1cc(N)c(C#N)c(-c2ccc(C)cc2)c1C#N
- IC50 [1]: 6 µM
- IC50 [2]: 12 µM
- IC50 [3]: > 60 µM

SMILES: Cc1ccc(NC(=O)CSC(N)=O)cc1Cl
- IC50 [1]: 13 µM
- IC50 [2]: > 120 µM
- IC50 [3]: > 60 µM

SMILES: CCc1ccc(C(=O)CSC2=C(C#N)C(c3ccco3)C(C(C)=O)=C(C)N2)cc1 (configuration not stated)
- IC50 [1]: 13 µM
- IC50 [2]: 30 µM
- IC50 [3]: > 60 µM

SMILES: c1ccc(-c2cc3c(NCC4COc5ccccc5O4)ncnc3s2)cc1 (configuration not stated)
- IC50 [2]: 12 µM

SMILES: CCN(Cc1ccccc1)c1nc2c(S(=O)(=O)c3ccccc3)nnn2c2ccc(Cl)cc12
- IC50 [2]: 12 µM

SMILES: Cc1cccc(NS(=O)(=O)c2ccc(C)c(C(=O)OCC(=O)Nc3cc(C)on3)c2)c1
- IC50 [1]: 10 µM
- IC50 [2]: 30 µM
- IC50 [3]: > 60 µM

SMILES: O=C(Cn1c(=O)oc2ccccc21)Nc1oc(-c2ccccc2)c(-c2ccccc2)c1O
- IC50 [1]: 13 µM
- IC50 [2]: 12 µM
- IC50 [3]: > 60 µM

SMILES: O=C(Nc1nc(-c2cccs2)cs1)c1ccc(S(=O)(=O)N2CCCC2)cc1
- IC50 [1]: 13 µM
- IC50 [2]: 12 µM
- IC50 [3]: > 60 µM

SMILES: O=C(COC(=O)c1cccc(Oc2ccccc2)c1)Nc1nnc(-c2ccccc2)o1
- IC50 [1]: 16 µM
- IC50 [2]: 12 µM
- IC50 [3]: > 60 µM

SMILES: Cn1c(C(C#N)C(=O)c2sc3ccccc3c2Cl)nc2ccccc21 (configuration not stated)
- IC50 [1]: 13 µM
- IC50 [2]: 12 µM
- IC50 [3]: > 60 µM

SMILES: O=C(COC(=O)c1cc(-c2ccco2)nc2ccccc12)NCc1ccc2c(c1)OCO2
- IC50 [1]: 13 µM
- IC50 [2]: 30 µM
- IC50 [3]: > 60 µM

SMILES: COC(=O)c1ccc(-c2nc(-c3ccc(Br)o3)no2)cc1
- IC50 [1]: 4 µM
- IC50 [2]: 30 µM
- IC50 [3]: > 60 µM

SMILES: Cc1ccc(C(=O)Nc2nc(-c3cc(Cl)sc3Cl)cs2)cc1
- IC50 [2]: 12 µM

SMILES: COc1ccc(C(=O)Nc2nncs2)c(OC)c1
- IC50 [1]: 4 µM
- IC50 [2]: > 120 µM
- IC50 [3]: > 60 µM

SMILES: O=C(c1ccccc1)c1cn(CC(=O)N2CCCC2)c2ccccc12
- IC50 [1]: 4 µM
- IC50 [2]: 120 µM
- IC50 [3]: > 60 µM

SMILES: Cc1cc(=O)oc2cc(OCC#N)ccc12
- IC50 [1]: 4 µM
- IC50 [2]: > 120 µM
- IC50 [3]: > 60 µM

SMILES: Cc1sc(NC(=S)NC(=O)C2CCCCC2)c(C(N)=O)c1C
- IC50 [2]: 12 µM

SMILES: Cn1cnnc1SCC(=O)Nc1sc2c(c1C(N)=O)CCC2
- IC50 [1]: 10 µM
- IC50 [2]: 120 µM
- IC50 [3]: > 60 µM

SMILES: CCSc1nnc(NC(=O)c2ccc(Br)s2)s1
- IC50 [1]: 10 µM
- IC50 [2]: 12 µM
- IC50 [3]: > 60 µM

SMILES: NC(=O)SCC(=O)Nc1cccc(Cl)c1
- IC50 [1]: 8 µM
- IC50 [2]: > 120 µM
- IC50 [3]: > 60 µM

SMILES: O=C(Nc1nc(-c2cccc(Br)c2)cs1)Oc1ccccc1
- IC50 [2]: 30 µM

SMILES: Cc1ccc(-c2csc(NC(=O)c3ccno3)n2)cc1
- IC50 [1]: 8 µM
- IC50 [2]: > 120 µM
- IC50 [3]: > 60 µM

SMILES: N#Cc1c(-c2ccccc2)cc(-c2ccco2)c(C#N)c1N
- IC50 [1]: 6 µM
- IC50 [2]: 12 µM
- IC50 [3]: > 60 µM

SMILES: O=C(CSCc1ccc(Cl)cc1)c1ccco1
- IC50 [1]: 10 µM
- IC50 [2]: 120 µM
- IC50 [3]: > 60 µM

SMILES: Cc1cc(NC(=O)Cc2cccs2)no1
- IC50 [1]: 13 µM
- IC50 [2]: 30 µM
- IC50 [3]: > 60 µM

SMILES: COc1ccc(/C=N/NC(=O)c2ccc(Br)cc2)cc1Cn1cc(Cl)cn1
- IC50 [2]: 12 µM

SMILES: C=CCNC(=O)c1cc([N+](=O)[O-])cc2c(=O)[nH]c(Nc3ccc(Cl)c(Cl)c3)nc12
- IC50 [1]: 2 µM
- IC50 [3]: > 60 µM

SMILES: O=c1c(O)c(-c2ccc(O)c(O)c2)oc2cc(O)ccc12 [FISETIN]
- IC50 [1]: 13 µM
- IC50 [2]: 30 µM
- IC50 [3]: > 60 µM

SMILES: CCCCCCNC(=O)Nc1ccc(S(=O)(=O)Nc2ccc(CCNC[C@H](O)COc3ccc(O)cc3)cc2)cc1 [L-755507]
- IC50 [2]: 12 µM
- IC50 [3]: > 60 µM

SMILES: O=C(c1ccc(OCCN2CCCCC2)cc1)c1c(-c2ccc(O)cc2)sc2cc(O)ccc12 [RALOXIFENE]
- IC50 [1]: 5 µM
- IC50 [3]: > 60 µM

— ChEMBL document CHEMBL1156758, “Quantitative analyses of aggregation, autofluorescence, and reactivity artifacts in a screen for inhibitors of a thiol protease” (J Med Chem, 2010)
